# Screening results: PubChem, several laboratories
# The sample as a whole holds a higher share of hits than the screen did.
# ABCG2 block – human ABCG2 inhibition, ABCB1 as counter-screen; Q9UNQ0; IgMXP3 cells, JC-1 efflux, flow cytometry; inhibition, % at 6.6 µM; hit rate 0.1% among 190,000;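 active = inhibition above 80%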;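 also: 0% = DMSO and 100% = nicardipine control wells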
#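 test system = two drug-resistant human cell lines, ABCG2 and ABCB1 | amount = 3 million cells/mL final, two lines in 1:1 ratio | reagent = JC-1 transporter substrate | doses = one concentration, 6.6 µM final | incubation = 10 min at 25 °C | signal = flow cytometric JC-1 green MFI at 530 nm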
# Calb biofilm kill – mixtures killing C. albicans biofilm; C. albicans biofilm persisters + clotrimazole, fluorescence viability; primary screen in compound mixtures of four per well; inhibition, % at 7.6 µM; hit rate 0.02% among 120,000; AID 1242;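 active = inhibition above 30.3% in the primary screen of four-compound pools, then above 30% when the compound was retested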;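 also: compounds exposed to preformed 24 h biofilms for 48 h; 0% = untreated biofilm control and 100% = clotrimazole plus chlorhexidine kill blank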
#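 Incubation: 24 h biofilm formation, then 48 h compound exposure, 37 °C | Material: C. albicans biofilms | Buffer or medium: RPMI/MOPS medium, pH 7.0 | Measured by: 2-h Alamar Blue fluorescence, 535/590 nm excitation/emission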
# ROMK primary – human ROMK K+ channel modulation, primary screen; P48048; Tet-inducible ROMK, thallium flux fluorescence; actives lie on both sides; B-score at 10 µM; hit rate 2% among 130,000; AID 1918;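 active = signal ratio slope over the read window, or its plate-corrected B-score, at least 3 SD from the plate mean, either direction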;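 also: B-score of the F/F0 ratio slope over 7 to 12 s after thallium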
# Target sequence (P48048 whole entry, looked up): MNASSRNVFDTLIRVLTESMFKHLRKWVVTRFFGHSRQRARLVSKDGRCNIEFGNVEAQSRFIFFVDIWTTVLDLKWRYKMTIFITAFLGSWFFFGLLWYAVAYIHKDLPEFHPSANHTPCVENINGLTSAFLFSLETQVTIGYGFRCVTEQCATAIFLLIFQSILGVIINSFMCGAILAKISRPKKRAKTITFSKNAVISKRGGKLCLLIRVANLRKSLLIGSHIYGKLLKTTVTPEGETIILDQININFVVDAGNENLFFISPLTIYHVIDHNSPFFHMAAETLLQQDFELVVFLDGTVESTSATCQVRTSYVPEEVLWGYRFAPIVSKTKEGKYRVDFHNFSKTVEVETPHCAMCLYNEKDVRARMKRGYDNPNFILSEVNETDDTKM
# ABCB1 block – blocks JC-1 efflux by human ABCB1 transporter. P08183. CCRF-Adr cells, flow cytometry. inhibition, % at 6.6 µM. hit rate 0.067% among 190,000; in the data active = inhibition above about 40%;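 also: 0% = vehicle and 100% = reference inhibitor; higher value means more JC-1 retained so stronger ABCB1 efflux block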
# zfTRPN1 agonist – activates the zebrafish TRPN1 channel | HEK293 zebrafish TRPN1-YFP, Fluo-8 calcium fluorescence; 100% = response to 87 µM carbachol | activation, % at 3 µM | hit rate 0.18% among 220,000 | AID 1424;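 active = activation above its plate's cutoff, the mean activation of test wells on that plate plus 3 SD, cut at about 19% in these data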;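 also: 0% = DMSO alone and 100% = 87 µM carbachol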
#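 Assay system: Zebrafish TRPN1-YFP in HEK293 cells | Incubation: Dye loading 1 h at 37 °C, then 30 min room temperature | Measured by: Kinetic Fluo-8 fluorescence, ex 470-495, em 515-575 nm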
# TRPML3 ag – human mucolipin-3 channel agonism. Q8TDD5. HEK293 TRPML3-YFP, Fluo-8 calcium fluorescence; 100% = the carbachol control signal. activation, % at 3 µM. hit rate 0.29% among 220,000;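 active = activation above its plate's cutoff, the mean activation of the plate's test wells plus 3 SD, cut at about 12% in these data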;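 also: 0% = DMSO only wells and 100% = carbachol wells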
#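 Material: HEK293 cells stably carrying human TRPML3-YFP; compound dosing: single dose, 3 µM final nominal compound, 0.3% DMSO final; incubation: 1-h 37 °C dye load, 5-s basal, 120-s post-compound reads; technique: Fluo-8 intracellular calcium fluorescence, excitation 470-495 nm, emission 515-575 nm; read-out basis: percent activation from peak-to-basal fluorescence ratio, scaled between DMSO and carbachol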
# * = called active by the depositor; x = not tested or not shown; + = active, no number.
SMILES,ABCG2 block,Calb biofilm kill,ROMK primary,ABCB1 block,zfTRPN1 agonist,TRPML3 ag
Cc1ccc(S(=O)(=O)Nc2ccc(NC(=O)c3c(F)c(F)c(F)c(F)c3F)cc2)cc1,3,2,0.18,1,27*,5
Cc1cc(C)cc(NC(=O)Nc2ccc(Cl)cn2)c1,8,12,0.36,0,0,1
CSC1=NSC2=NC(=O)/C(=C/c3coc4ccc(O)cc4c3=O)C(=N)N12,1,22,x,+,1,1
Cc1ccc(Cn2nnc(C(=O)Nc3cccc(C)c3C)c2N)cc1,2,x,0.31,0,36*,17*
CCOCCCN(C(=O)Cn1nnc(-c2ccc(C)o2)n1)C(C(=O)NCC1CCCO1)c1ccc(F)cc1 (centres undefined),x,18,x,x,1,0
CCN(CC)c1ccc2cc(-c3nnc(-c4ccncc4)o3)c(=O)oc2c1,24,x,x,10,47*,27*
NC(=O)C1CCN(S(=O)(=O)Cc2ccccc2Cl)CC1,0,5,x,0,0,1
CCCCn1c(SCC(=O)/C(C#N)=C(\C)N)nc2ccccc2c1=O,5,12,3*,4,-1,1
COc1ccc(CCn2c(C3CCCCC3)nc3c(c(=O)c4ccccc4n3C)c2=O)cc1,x,24,0.0066,x,22*,12*
O=C(CSc1nnc(Cc2ccccc2)n1Cc1ccco1)NC12CC3CC(CC(C3)C1)C2,8,x,x,7,-1,-1
O=C1N/C(=N\S(=O)(=O)Cc2ccccc2)S/C1=C/c1cc([N+](=O)[O-])ccc1O,x,21,x,x,64*,31*
Cc1ccc(NC(=S)NC(=O)c2sc3ccccc3c2Cl)c(C(=O)O)c1,-1,-10,4.5*,-1,-1,-1
C#CC(C)(CC)NC(=O)c1cc2nc(C3CC3)cc(C(F)(F)F)n2n1 (centres undefined),6,7,-1,1,-2,1
COCCCn1c(SCCc2ccccc2)nc2cc(OC)c(OC)cc2c1=N,2,7,1.8,1,0,0
C#CCOCCOCCOCCNc1nc(N2CCN(C(=O)[C@H]([C@@H](C)CC)n3cc([C@@H](N)Cc4ccc(O)cc4)nn3)CC2)nc(N2CCN(C(=O)[C@H](CCCCN)n3cc([C@@H](N)CC(C)C)nn3)CC2)n1,0,12,x,0,0,0
O=C(O)CCC(=O)NCc1c(Cl)cccc1Sc1ccc(Cl)cc1,x,22,x,x,0,0
N#C/C(=N/Nc1ccc(OC(F)(F)F)cc1)C(N)=S,x,9,x,x,23*,15*
CCOC(=O)/C(=C/C=C1\Sc2cc(OCC)c(OCC)cc2N1CC)C(C)=O,-2,0,x,-1,46*,30*
CCCn1c(=O)c2c(C(F)(F)F)cc(-c3ccco3)nc2n(CCC)c1=O,2,x,0.62,0,1,1
CC(=O)Oc1ccc2c(c1)Oc1cc(OC(C)=O)ccc1C21OC(=O)c2ccccc21,x,14,x,x,+,506*
CC1=CC2=NC(=O)/C(=C/c3coc4ccc(Cl)cc4c3=O)C(=N)N2O1,x,6,x,x,53*,16*
CCc1nc2c(c(=O)c3ccccc3n2C)c(=O)n1C1CCCCCC1,12,15,x,4,19*,18*
N#Cc1ccsc1NC(=O)c1ccc(Cl)c([N+](=O)[O-])c1,x,-1,x,x,30*,19*
O=c1c2cc(N3CCOCC3)ccc2[nH]c(=S)n1CCCN1CCN(c2ccccc2F)CC1,33,x,x,53*,1,1
O=C1C=C(NCc2ccc(Cl)cc2)CCC1,9,10,x,1,0,0
SMILES,ABCG2 block,Calb biofilm kill,ROMK primary,ABCB1 block,zfTRPN1 agonist,TRPML3 ag
Cc1nc(NCc2ccco2)c2c3c(sc2n1)CCC3,6,x,x,1,-2,0
Cc1cc2nc3c(=O)n(CCc4ccccc4)c(=O)[nH]c3nc2cc1N,x,12,x,x,51*,11
Cc1c(Cl)cccc1N(Cc1ccc(C(=O)O)cc1)S(=O)(=O)c1ccccc1,8,6,-0.61,1,-1,1
Nc1ccc2nc3c(=O)n(C4CCCCC4)c(=O)[nH]c3nc2c1,x,14,x,x,79*,43*
CCN(CC)C(=O)CN(c1cc2c(cc1OC)oc1ccccc12)S(=O)(=O)c1ccccc1,4,x,-4.6*,1,-1,2
CCNC(=O)NC(=O)C(C)Oc1ccc(Br)cc1Br (centres undefined),2,-1,0.21,1,-1,-1
Cc1[nH]c2ccccc2c1C(=O)C(=O)NCc1cccs1,-1,-3,-0.18,0,1,2
CSC1=NSC2=NC(=O)/C(=C/c3coc4ccccc4c3=O)C(=N)N12,+,10,x,34,36*,10
Cn1cc(Br)c(C(=O)NN2C(=O)C3C4C=CC(C5CC45)C3C2=O)n1 (centres undefined),4,-1,0.3,1,0,1
O=C(OCn1ncc(Br)c(Br)c1=O)c1c(F)cccc1F,1,x,-4.2*,0,-1,1
CCN(c1ccccc1)S(=O)(=O)c1ccc(F)c(C(=O)O)c1,0,x,x,0,3,0
CCOC(=O)CC1C(=O)NCCN1C1CCCC1 (centres undefined),-1,19,x,0,0,0
O=C(Nc1ccc(Cl)cc1)Nc1csc([N+](=O)[O-])c1,x,22,0.57,x,22*,15*
N#CC(c1cccc(Cl)c1)c1ccc2c(C(F)(F)F)cc(C(F)(F)F)nc2n1 (centres undefined),13,x,3.2*,1,0,0
C=CCc1cc(C)ccc1OCCOCCn1ccnc1,14,12,-0.063,0,-1,1
CCCCCc1ccc(C(=O)CCCC)c(=S)[nH]1,-1,20,3.8*,-2,1,0
CC(C)(C)C(=O)NC(=S)NNC(=O)c1ccc(-c2ccccc2)cc1,-3,18,6.1*,-1,197*,117*
CCOC(=O)C1(CC2CC2)CCN(Cc2cn[nH]c2-c2ccccc2)CC1,3,20,-0.68,1,0,1
N#CCCN1CCN(C2=NC(=O)/C(=C\c3cccs3)S2)CC1,6,2,-0.31,0,1,0
N#CC1=C(N)C(C#N)(C#N)[C@H](c2ccoc2)[C@H]2CN(Cc3ccccc3)CC=C12,2,x,x,1,2,2
Cc1ccc(C(=O)c2no[n+]([O-])c2C(=O)c2ccc(C)cc2)cc1,0,-4,-5.1*,0,-1,0
O=C(NC1CCCCC1)Sc1ccc(Cl)cc1,2,x,-4.7*,1,1,0
CN(C)c1ccc(NC(=O)CSc2nc3ccccc3c(=O)n2C2CCCCC2)cc1,6,x,x,2,1,1
N#CCOC(=O)/C=C/c1ccc2c(c1)OCO2,1,7,-0.54,0,0,1
Cc1ccc(S(=O)(=O)Nc2ccc(NC(=O)c3cccs3)cc2)cc1,5,9,0.063,0,-1,0
COc1ccc(C(=O)NCC(=O)N/N=C(C)\C=C\c2ccccc2)cc1OC,1,6,0.78,-1,-1,1
